Data set [1] concerns L. infantum axenic amastigotes. The data set can be described thus: Antileishmanial activity on L. infantum axenic amastigotes. It counts as cell-based. The settings on record: Leishmania infantum, 48 h, read-out: IC50 L. infantum axenic amastigotes. Summed up:
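They were moved to RPMI at pH 5.4 for 24 h at 24°C, then 24 h at 37°C, to give axenic amastigotes. Compounds in DMSO (final <0.5% v/v) were tested in duplicate for 48 h at 37°C. Read-out was Steady Glow luminescence. IC50 came from non-linear regression, mean of three independent experiments.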

Data set [2] is described as follows: Cytotoxic evaluation on HepG2 cell line. It counts as cell-based. As to conditions: human, HepG2 cells (hepatocarcinoma cell line). The method in brief: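 HepG2 cells were seeded at 1 × 10^5 cells/mL in Alpha MEM with 10% FBS, 2 mM L-glutamine and antibiotics, and pre-incubated for 24 h at 37°C, 5% CO2. Compounds were added at various concentrations for 72 h, and wells were checked for precipitate. MTT (0.5 mg/mL) was added for 2 h, formazan was dissolved in DMSO, and A570 was read. Doxorubicin was the positive control. CC50 came from non-linear regression, mean of three independent experiments.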

Data set [3] deals with T. brucei brucei trypomastigotes. The data set can be described thus: Antitrypanosomal activity on T. brucei brucei trypomastigotes. It counts as cell-based, Trypanosoma brucei brucei. The settings on record: for Antitrypanosomal selectivity Index: CC50 HepG2 / IC50 T. brucei brucei; for times more potent than the meta-substituted analogue: T. brucei brucei IC50, para versus meta (15 vs 16, 21 vs 22).

The nature of data set [4]: Cyclic voltammetry, reduction potentials. It counts as physicochemical. As to conditions: DMSO/TBAPF6, SCE/GC, 1 electron reversible reduction, V versus NHE.
The test system of data set [5] is T. brucei brucei trypomastigotes wild type strain. The data set can be described thus: Bioactivation study, wild type strain. The settings on record: Trypanosoma brucei, 72 h, read-out: IC50 T. brucei brucei trypomastigotes wild type strain. It is filed as cell-based.
The subject of data set [6] is T. brucei brucei trypomastigotes NTR over-expressing strain. The data set can be described thus: Bioactivation study, strain overexpressing the nitroreductase. It counts as cell-based, Trypanosoma brucei. As to conditions: for IC50: Trypanosoma brucei, 72 h, read-out: IC50 T. brucei brucei trypomastigotes NTR over-expressing strain; for Fold change: wild type IC50 / NTR over-expressing IC50. The method in brief:
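Bloodstream T. brucei S427 'single marker' was grown at 37°C in HMI9-T with 2.5 µg/mL G418. The NTR1-overexpressing line also received 2.5 µg/mL phleomycin, with NTR induced by 1 µg/mL tetracycline 48 h before assay. Triplicate cultures were seeded at 1 × 10^5 cells/mL with inhibitor and counted after 72 h. EC50 came from a two-parameter fit (slope factor m) to background-corrected density as % of uninhibited control. Fold change is wild-type IC50 / overexpressor IC50.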

The nature of data set [7]: Chemical stability of the product. It counts as physicochemical. As to conditions: in words; cyclises to 25 on recrystallisation from acetonitrile.
Data set [8] is described as follows: Aqueous solubility as observed in the biological assays. It is filed as physicochemical. As to conditions: in words.

On to `C[C@@H]1[C@H](O)[C@@H](C)/C=C/C=C/C=C/C=C/C=C/C=C/C=C/[C@H](O[C@@H]2O[C@H](C)[C@@H](O)[C@H](N)[C@@H]2O)C[C@@H]2O[C@](O)(C[C@@H](O)C[C@@H](O)[C@H](O)CC[C@@H](O)C[C@@H](O)CC(=O)O[C@H]1C)C[C@H](O)[C@H]2C(=O)O` [Amphotericin B, reference compound], for which the IC50 (commonly the concentration that gives 50% inhibition) in data set [1] was found to be 0.06 ± 0.001 µM. Moreover, the half-maximal cytotoxic concentration (CC50) (commonly the concentration giving 50% cytotoxicity) at 72 h in data set [2] was 7 ± 0.25 µM.
Turning to `O=c1[nH]c2c([N+](=O)[O-])cccc2cc1-c1ccccc1` [Compound 1, 8-nitro-3-phenylquinolin-2(1H)-one], the IC50 in data set [1] was greater than 12 µM. This molecule returned a 50% cytotoxic concentration (CC50) at 72 h in data set [2] greater than 12 µM. The “Antitrypanosomal selectivity Index” value in data set [3] is recorded as greater than 2. Also, the “E° (reduction potential)” value in data set [4] is reported as -0.59 V.
Take `COc1ccc(-c2cc3cccc([N+](=O)[O-])c3[nH]c2=O)cc1` [Compound 2, 3-(4-methoxyphenyl)-8-nitroquinolin-2(1H)-one]: the concentration for half-maximal inhibition (IC50) in data set [1] was greater than 6 µM. In data set [2], this molecule registered a CC50 at 72 h greater than 6 µM.
`O=c1[nH]c2c([N+](=O)[O-])cccc2cc1-c1ccc(O)cc1` [Compound 3, 3-(4-hydroxyphenyl)-8-nitroquinolin-2(1H)-one]: the IC50 in data set [1] is greater than 3 µM. Also, in data set [2], the CC50 at 72 h is greater than 3 µM.
Turning to `Nc1ccc(-c2cc3cccc([N+](=O)[O-])c3[nH]c2=O)cc1` [Compound 4, 3-(4-aminophenyl)-8-nitroquinolin-2(1H)-one], the IC50 in data set [1] was greater than 3 µM. Besides, the 50% cytotoxic concentration (CC50) at 72 h in data set [2] is greater than 3 µM.
On to `O=c1[nH]c2c([N+](=O)[O-])cccc2cc1-c1ccc(Cl)cc1` [Compound 5, 3-(4-chlorophenyl)-8-nitroquinolin-2(1H)-one], for which the IC50 in data set [1] was greater than 3 µM. Moreover, the CC50 at 72 h in data set [2] was greater than 3 µM.
Regarding `O=c1[nH]c2c([N+](=O)[O-])cccc2cc1-c1ccc(F)cc1` [Compound 6, 3-(4-fluorophenyl)-8-nitroquinolin-2(1H)-one], the IC50 in data set [1] was greater than 6 µM. The same molecule returned a CC50 at 72 h in data set [2] greater than 6 µM.
In the case of `O=c1[nH]c2c([N+](=O)[O-])cccc2cc1-c1ccc(C(F)(F)F)cc1` [Compound 7, 8-nitro-3-(4-trifluoromethylphenyl)quinolin-2(1H)-one], the IC50 in data set [1] is greater than 6 µM. Moreover, in data set [2], the CC50 at 72 h is greater than 6 µM. Also, the “E° (reduction potential)” value in data set [4] is recorded as -0.53 V.
On to `O=c1[nH]c2c([N+](=O)[O-])cccc2cc1-c1ccsc1` [Compound 8, 8-nitro-3-(thiophen-3-yl)quinolin-2(1H)-one], for which, in data set [1], the IC50 was greater than 6 µM. Further, in data set [2], the 50% cytotoxic concentration (CC50) at 72 h is greater than 6 µM.
`O=c1[nH]c2c([N+](=O)[O-])cccc2cc1-c1ccco1` [Compound 9, 3-(2-furanyl)-8-nitroquinolin-2(1H)-one]: the IC50 in data set [1] was greater than 3 µM. In data set [2], this molecule displayed a CC50 at 72 h greater than 3 µM.
For `O=c1[nH]c2c([N+](=O)[O-])cccc2cc1-c1cccnc1` [Compound 10, 8-nitro-3-(pyridine-3-yl)quinolin-2(1H)-one], the IC50 in data set [1] is greater than 50 µM. In addition, the CC50 at 72 h in data set [2] is greater than 25 µM. In data set [3], the “Antitrypanosomal selectivity Index” value is greater than 9.
The corresponding values for `O=c1[nH]c2c([N+](=O)[O-])cccc2cc1-c1ccc(CO)cc1` [Compound 12, 3-(4-hydroxymethylphenyl)-8-nitroquinolin-2(1H)-one] are greater than 25 µM, greater than 25 µM and greater than 13.
As for `O=c1[nH]c2c([N+](=O)[O-])cccc2cc1-c1cccc(CO)c1` [Compound 13, 3-(3-hydroxymethylphenyl)-8-nitroquinolin-2(1H)-one], the IC50 in data set [1] was 29.3 ± 4.2 µM. Also, the CC50 at 72 h in data set [2] is greater than 25 µM. For the same molecule, the “Antitrypanosomal selectivity Index” value in data set [3] is on record as greater than 17.
The corresponding values for `O=c1[nH]c2c([N+](=O)[O-])cccc2cc1-c1ccccc1CO` [Compound 14, 3-(2-hydroxymethylphenyl)-8-nitroquinolin-2(1H)-one] are 22 ± 2 µM, greater than 100 µM and greater than 14.
For the molecule `O=Cc1ccc(-c2cc3cccc([N+](=O)[O-])c3[nH]c2=O)cc1` [Compound 15, 3-(4-formylphenyl)-8-nitroquinolin-2(1H)-one], the half-maximal inhibitory concentration (IC50) in data set [1] amounted to 35 ± 1.7 µM. Further, in data set [2], the CC50 at 72 h was found to be 30 ± 3.7 µM. In data set [3], the “Antitrypanosomal selectivity Index” value stood at 60 and the “times more potent than the meta-substituted analogue” value amounted to 11.
For the molecule `O=Cc1cccc(-c2cc3cccc([N+](=O)[O-])c3[nH]c2=O)c1` [Compound 16, 3-(3-formylphenyl)-8-nitroquinolin-2(1H)-one], the IC50 in data set [1] was 10.2 ± 0.6 µM. In data set [2], this molecule registered a 50% cytotoxic concentration (CC50) at 72 h greater than 100 µM. The “Antitrypanosomal selectivity Index” value in data set [3] was greater than 18.
As for `O=Cc1ccccc1-c1cc2cccc([N+](=O)[O-])c2[nH]c1=O` [Compound 17, 3-(2-formylphenyl)-8-nitroquinolin-2(1H)-one], in data set [1], the IC50 worked out at 9.8 ± 1.2 µM. Moreover, the CC50 at 72 h in data set [2] was greater than 50 µM. In addition, the “Antitrypanosomal selectivity Index” value in data set [3] is greater than 7.
Take `COC(=O)c1ccc(-c2cc3cccc([N+](=O)[O-])c3[nH]c2=O)cc1` [Compound 18, 3-(4-methoxycarbonylphenyl)-8-nitroquinolin-2(1H)-one]: the half-inhibitory concentration (IC50) in data set [1] is greater than 12.5 µM. The molecule also came in with a CC50 at 72 h in data set [2] greater than 12.5 µM.
In the case of `O=C(O)c1ccc(-c2cc3cccc([N+](=O)[O-])c3[nH]c2=O)cc1` [Compound 21, 3-(4-carboxyphenyl)-8-nitroquinolin-2(1H)-one], the IC50 in data set [1] is greater than 100 µM. The molecule also came in with a half-maximal cytotoxic concentration (CC50) at 72 h in data set [2] of 120 ± 7 µM. Besides, in data set [3], the “Antitrypanosomal selectivity Index” value was determined as 80 and the “times more potent than the meta-substituted analogue” value is listed as 5. Further, the “E° (reduction potential)” value in data set [4] is reported as -0.56 V. In addition, the IC50 in data set [5] is 5.4 ± 0.12 µM. In data set [6], the IC50 stood at 4200 ± 200 nM and the Fold change amounted to 1.3.
In the case of `O=C(O)c1cccc(-c2cc3cccc([N+](=O)[O-])c3[nH]c2=O)c1` [Compound 22, 3-(3-carboxyphenyl)-8-nitroquinolin-2(1H)-one], the IC50 in data set [1] is greater than 100 µM. Besides, the CC50 at 72 h in data set [2] is greater than 100 µM. The “Antitrypanosomal selectivity Index” value in data set [3] was greater than 13.
Turning to `O=C(O)c1ccccc1-c1cc2cccc([N+](=O)[O-])c2[nH]c1=O` [Compound 23, 3-(2-carboxyphenyl)-8-nitroquinolin-2(1H)-one], the IC50 in data set [1] was greater than 100 µM. Moreover, the CC50 at 72 h in data set [2] is greater than 100 µM.
As for `O=c1[nH]c2c([N+](=O)[O-])cccc2cc1C#Cc1ccccc1` [Compound 24, 8-nitro-3-phenylethynylquinolin-2(1H)-one], the stability result in data set [7] is “too unstable”.
In the case of `O=[N+]([O-])c1cccc2cc3cc(-c4ccccc4)oc3nc12` [Compound 25, 8-nitro-2-phenyl-furo[2,3-b]quinoline], the aqueous solubility result in data set [8] is recorded as “very poor aqueous solubility”.
Regarding `COc1nc2c([N+](=O)[O-])cccc2cc1-c1ccc(C(=O)O)cc1` [Compound 26, 3-(4-carboxyphenyl)-2-methoxy-8-nitroquinoline], the half-maximal inhibitory concentration (IC50) in data set [1] was determined as 12.8 µM.
Take `COc1cccc2c1C(=O)c1c(O)c3c(c(O)c1C2=O)C[C@@](O)(C(=O)CO)C[C@@H]3O[C@H]1C[C@H](N)[C@H](O)[C@H](C)O1` [Doxorubicin, reference compound]: in data set [2], the midpoint of cytotoxicity, the CC50 at 72 h, lay at 0.2 ± 0.02 µM.
For the molecule `NCCCC(N)(C(=O)O)C(F)F` (stereo not shown) [Eflornithine, reference compound], the 50% cytotoxic concentration (CC50) at 72 h in data set [2] was greater than 100 µM. Also, the “Antitrypanosomal selectivity Index” value in data set [3] was greater than 6.
On to `CSc1ccc(OCc2ncc([N+](=O)[O-])n2C)cc1` [Fexinidazole, reference compound], for which the IC50 in data set [1] worked out at 3.3 ± 0.7 µM. The same molecule displayed a cytotoxic concentration (CC50) at 72 h in data set [2] greater than 100 µM. Besides, the “Antitrypanosomal selectivity Index” value in data set [3] is reported as greater than 250.
As for `CCCCCCCCCCCCCCCCOP(=O)([O-])OCC[N+](C)(C)C` [Miltefosine, reference compound], in data set [1], the 50% inhibitory concentration (IC50) came to 0.8 ± 0.2 µM. Moreover, in data set [2], it took 84.5 ± 8.8 µM to reach half-maximal cytotoxicity (CC50 at 72 h).
With `CC1CS(=O)(=O)CCN1/N=C/c1ccc([N+](=O)[O-])o1` (stereo not shown) [Nifurtimox, reference compound], the IC50 in data set [5] was found to be 1.9 ± 0.05 µM. In data set [6], the half-maximal inhibitory concentration (IC50) came to 600 ± 50 nM and the Fold change is given as 3.1.
Regarding `Cc1ccc(C(=O)Nc2ccc(S(=O)(=O)O)c3cc(S(=O)(=O)O)cc(S(=O)(=O)O)c23)cc1NC(=O)c1cccc(NC(=O)Nc2cccc(C(=O)Nc3cc(C(=O)Nc4ccc(S(=O)(=O)O)c5cc(S(=O)(=O)O)cc(S(=O)(=O)O)c45)ccc3C)c2)c1` [Suramin, reference compound], the CC50 at 72 h in data set [2] was greater than 100 µM. Also, the “Antitrypanosomal selectivity Index” value in data set [3] is given as greater than 3333.

(Values after publication PMC7089779 (ChemMedChem, 2018).)
